ChEMBL document CHEMBL1145968, “3-(alphaR)-alpha-((2S,5R)-4-allyl-2,5-dimethyl-1-piperazinyl)-3-hydroxybenzyl)-N-alkyl-N-arylbenzamides: potent, non-peptidic agonists of both the micro and delta opioid receptors” (J Med Chem, 2003)

Species: Cavia porcellus
Test: Inhibition of the electrically induced muscle contractions was determined using the guinea pig ileum
Assay type: functional
Details: not given
Procedure, shortened: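 Intact ileum segments (about 3 cm) suspended under 1 g tension in modified Krebs buffer containing 1.20 mM MgSO4. Field-stimulated with square-wave pulses at 0.1 Hz, 0.5 ms, supramaximal voltage. Cumulative concentrations were each given time for maximal response before the next.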
`C=CCN1C[C@H](C)N([C@@H](c2cccc(O)c2)c2cccc(C(=O)N(C)c3cccc(F)c3)c2)C[C@H]1C` (stereo in doubt; 24) was tested, and the EC50 was 3.4 nM. Work on `C=CCN1C[C@H](C)N([C@@H](c2cccc(O)c2)c2cccc(C(=O)N(C)c3cccc(F)c3)c2)C[C@H]1C` (stereo in doubt; 32) yielded an EC50 of 1800 nM.

Same assay, conditions: Cavia porcellus, Ileum
Work on `C=CCN1C[C@H](C)N([C@@H](c2cccc(O)c2)c2cccc(C(=O)N(CCCC)c3ccccc3)c2)C[C@H]1C` yielded an EC50 of 41 nM. Work on `C=CCN1C[C@H](C)N([C@@H](c2cccc(O)c2)c2cccc(C(=O)N(C)c3ccc(Cl)cc3)c2)C[C@H]1C` yielded an EC50 of 4.9 nM. Work on `C=CCN1C[C@H](C)N([C@@H](c2cccc(O)c2)c2cccc(C(=O)N(C)c3ccccc3C(F)(F)F)c2)C[C@H]1C` yielded an EC50 of 5.6 nM. `C=CCN1C[C@H](C)N([C@@H](c2cccc(O)c2)c2cccc(C(=O)N(C)CCc3ccccc3)c2)C[C@H]1C` gave an EC50 of 6.6 nM. Work on `C=CCN1C[C@H](C)N([C@@H](c2cccc(O)c2)c2cccc(C(=O)N(C)c3ccccc3)c2)C[C@H]1C` yielded an EC50 of 59.5 nM. Work on `C=CCN1C[C@H](C)N([C@@H](c2cccc(O)c2)c2cccc(C(=O)N(c3ccccc3)C3CC3)c2)C[C@H]1C` yielded an EC50 of 1.23 nM. In the case of `C=CCN1C[C@H](C)N([C@@H](c2cccc(O)c2)c2cccc(C(=O)N(C)c3ccccc3F)c2)C[C@H]1C`, the EC50 is reported as 4.1 nM. `C=CCN1C[C@H](C)N([C@@H](c2cccc(O)c2)c2cccc(C(=O)N3CCCc4ccccc43)c2)C[C@H]1C` gave an EC50 of 11.5 nM. Molecule `C=CCN1C[C@H](C)N([C@@H](c2cccc(O)c2)c2cccc(C(=O)N(CCC)c3ccccc3)c2)C[C@H]1C` has an EC50 of 18 nM. For `C=CCN1C[C@H](C)N([C@@H](c2cccc(O)c2)c2cccc(C(=O)N(C)c3ccc([N+](=O)[O-])cc3)c2)C[C@H]1C`, the EC50 was 4.1 nM. Molecule `C=CCN1C[C@H](C)N([C@H](c2cccc(O)c2)c2cccc(C(=O)N(C)c3ccccc3)c2)C[C@H]1C` has an EC50 of 1.22 nM. For `C=CCN1C[C@H](C)N([C@@H](c2cccc(O)c2)c2cccc(C(=O)N(C)c3ccc(OC)cc3)c2)C[C@H]1C`, the EC50 was 1.1 nM. Work on `C=CCN1C[C@H](C)N([C@@H](c2cccc(O)c2)c2cccc(C(=O)N(CC)c3ccc(F)cc3)c2)C[C@H]1C` yielded an EC50 of 4 nM. Work on `C=CCN1C[C@H](C)N([C@H](c2cccc(O)c2)c2cccc(C(=O)N(CC)CC)c2)C[C@H]1C` yielded an EC50 of 4.35 nM. `C=CCN1C[C@H](C)N([C@@H](c2cccc(O)c2)c2cccc(C(=O)N(CCC)c3ccc(F)cc3)c2)C[C@H]1C` gave an EC50 of 1050 nM. Molecule `C=CCN1C[C@H](C)N([C@@H](c2cccc(O)c2)c2cccc(C(=O)N(CC)c3ccccc3)c2)C[C@H]1C` has an EC50 of 0.94 nM. `C=CCN1C[C@H](C)N([C@@H](c2cccc(O)c2)c2cccc(C(=O)N(C)Cc3ccccc3)c2)C[C@H]1C` showed an EC50 of 6.07 nM. In the case of `C=CCN1C[C@H](C)N([C@@H](c2cccc(O)c2)c2cccc(C(=O)N(C)c3ccc(F)cc3)c2)C[C@H]1C`, the EC50 is reported as 0.67 nM. For `C=CCN1C[C@H](C)N(C(c2ccc(C(=O)N(CC)CC)cc2)c2cccc(O)c2)C[C@H]1C` (single isomer, unassigned), the EC50 was 150 nM.

Species: Mus musculus
Test: Inhibition of the electrically induced muscle contractions was determined using the mouse vas deferens
Assay type: functional
Details: not given
Procedure, shortened: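 Vas deferens segments in Krebs buffer, placed between platinum electrodes with isometric force recording at 0.5 g resting tension. Stimulated with 400 ms trains (1 ms pulses, 10 Hz, supramaximal voltage). Cumulative concentrations were each allowed maximal effect before the next.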
With `C=CCN1C[C@H](C)N([C@@H](c2cccc(O)c2)c2cccc(C(=O)N(C)c3cccc(F)c3)c2)C[C@H]1C` (stereo in doubt; 24) the EC50 was 0.79 nM. `C=CCN1C[C@H](C)N([C@@H](c2cccc(O)c2)c2cccc(C(=O)N(C)c3cccc(F)c3)c2)C[C@H]1C` (stereo in doubt; 32) gave an EC50 of 25.3 nM.

Same assay, conditions: Mus musculus
With `C=CCN1C[C@H](C)N([C@@H](c2cccc(O)c2)c2cccc(C(=O)N(CCCC)c3ccccc3)c2)C[C@H]1C` the EC50 was 1.7 nM. `C=CCN1C[C@H](C)N([C@@H](c2cccc(O)c2)c2cccc(C(=O)N(C)c3ccc(Cl)cc3)c2)C[C@H]1C` was tested, and the EC50 was 2.6 nM. With `C=CCN1C[C@H](C)N([C@@H](c2cccc(O)c2)c2cccc(C(=O)N(C)c3ccccc3C(F)(F)F)c2)C[C@H]1C` the EC50 was 0.95 nM. Molecule `C=CCN1C[C@H](C)N([C@@H](c2cccc(O)c2)c2cccc(C(=O)N(C)CCc3ccccc3)c2)C[C@H]1C` has an EC50 of 0.34 nM. For `C=CCN1C[C@H](C)N([C@@H](c2cccc(O)c2)c2cccc(C(=O)N(C)c3ccccc3)c2)C[C@H]1C`, the EC50 was 1.7 nM. Molecule `C=CCN1C[C@H](C)N([C@@H](c2cccc(O)c2)c2cccc(C(=O)N(c3ccccc3)C3CC3)c2)C[C@H]1C` has an EC50 of 1.42 nM. Work on `C=CCN1C[C@H](C)N([C@@H](c2cccc(O)c2)c2cccc(C(=O)N(C)c3ccccc3F)c2)C[C@H]1C` yielded an EC50 of 0.69 nM. Molecule `C=CCN1C[C@H](C)N([C@@H](c2cccc(O)c2)c2cccc(C(=O)N3CCCc4ccccc43)c2)C[C@H]1C` has an EC50 of 1.05 nM. `C=CCN1C[C@H](C)N([C@@H](c2cccc(O)c2)c2cccc(C(=O)N(CCC)c3ccccc3)c2)C[C@H]1C` showed an EC50 of 2.4 nM. Work on `C=CCN1C[C@H](C)N([C@@H](c2cccc(O)c2)c2cccc(C(=O)N(C)c3ccc([N+](=O)[O-])cc3)c2)C[C@H]1C` yielded an EC50 of 2.3 nM. In the case of `C=CCN1C[C@H](C)N([C@H](c2cccc(O)c2)c2cccc(C(=O)N(C)c3ccccc3)c2)C[C@H]1C`, the EC50 is reported as 0.47 nM. Work on `C=CCN1C[C@H](C)N([C@@H](c2cccc(O)c2)c2cccc(C(=O)N(C)c3ccc(OC)cc3)c2)C[C@H]1C` yielded an EC50 of 0.36 nM. `C=CCN1C[C@H](C)N([C@@H](c2cccc(O)c2)c2cccc(C(=O)N(CC)c3ccc(F)cc3)c2)C[C@H]1C` was tested, and the EC50 was 1.4 nM. For `C=CCN1C[C@H](C)N([C@H](c2cccc(O)c2)c2cccc(C(=O)N(CC)CC)c2)C[C@H]1C`, the EC50 was 5.85 nM. With `C=CCN1C[C@H](C)N([C@@H](c2cccc(O)c2)c2cccc(C(=O)N(CCC)c3ccc(F)cc3)c2)C[C@H]1C` the EC50 was 0.68 nM. `C=CCN1C[C@H](C)N([C@@H](c2cccc(O)c2)c2cccc(C(=O)N(CC)c3ccccc3)c2)C[C@H]1C` gave an EC50 of 0.96 nM. Molecule `C=CCN1C[C@H](C)N([C@@H](c2cccc(O)c2)c2cccc(C(=O)N(C)Cc3ccccc3)c2)C[C@H]1C` has an EC50 of 5.6 nM. With `C=CCN1C[C@H](C)N([C@@H](c2cccc(O)c2)c2cccc(C(=O)N(C)c3ccc(F)cc3)c2)C[C@H]1C` the EC50 was 1.1 nM. Molecule `C=CCN1C[C@H](C)N(C(c2ccc(C(=O)N(CC)CC)cc2)c2cccc(O)c2)C[C@H]1C` (single isomer, unassigned) has an EC50 of 0.2 nM.

These molecules were tested against Delta-type opioid receptor (Rattus norvegicus, UniProt P33533) (assay: Binding affinity of compound evaluated for Opioid receptor delta 1 isolated from rat brain). Details: not given.
Delta-type opioid receptor, sequence (P33533 whole entry): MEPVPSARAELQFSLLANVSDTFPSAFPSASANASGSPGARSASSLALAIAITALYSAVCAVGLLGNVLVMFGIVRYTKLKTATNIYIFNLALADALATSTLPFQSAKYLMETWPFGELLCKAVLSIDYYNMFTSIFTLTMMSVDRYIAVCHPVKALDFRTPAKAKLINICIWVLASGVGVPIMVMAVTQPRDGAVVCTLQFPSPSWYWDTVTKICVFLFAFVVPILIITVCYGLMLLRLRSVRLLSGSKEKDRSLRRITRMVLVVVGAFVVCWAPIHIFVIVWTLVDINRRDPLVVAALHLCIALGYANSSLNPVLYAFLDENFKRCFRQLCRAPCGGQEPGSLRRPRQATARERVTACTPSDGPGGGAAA
In the case of `C=CCN1C[C@H](C)N([C@@H](c2cccc(O)c2)c2cccc(C(=O)N(C)c3ccc(Cl)cc3)c2)C[C@H]1C`, the Ki is reported as 2.73 nM. Molecule `C=CCN1C[C@H](C)N([C@@H](c2cccc(O)c2)c2cccc(C(=O)N(C)c3ccccc3)c2)C[C@H]1C` has a Ki of 1.37 nM. With `C=CCN1C[C@H](C)N([C@@H](c2cccc(O)c2)c2cccc(C(=O)N(c3ccccc3)C3CC3)c2)C[C@H]1C` the Ki was 1.92 nM. Molecule `C=CCN1C[C@H](C)N([C@@H](c2cccc(O)c2)c2cccc(C(=O)N3CCCc4ccccc43)c2)C[C@H]1C` has a Ki of 1.18 nM. Work on `C=CCN1C[C@H](C)N([C@@H](c2cccc(O)c2)c2cccc(C(=O)N(CCC)c3ccccc3)c2)C[C@H]1C` yielded a Ki of 1.26 nM. Work on `C=CCN1C[C@H](C)N([C@@H](c2cccc(O)c2)c2cccc(C(=O)N(C)c3ccc(OC)cc3)c2)C[C@H]1C` yielded a Ki of 2.01 nM. For `C=CCN1C[C@H](C)N([C@H](c2cccc(O)c2)c2cccc(C(=O)N(CC)CC)c2)C[C@H]1C`, the Ki was 2.1 nM. `C=CCN1C[C@H](C)N([C@@H](c2cccc(O)c2)c2cccc(C(=O)N(CCC)c3ccc(F)cc3)c2)C[C@H]1C` showed a Ki of 2.75 nM. For `C=CCN1C[C@H](C)N([C@@H](c2cccc(O)c2)c2cccc(C(=O)N(CC)c3ccccc3)c2)C[C@H]1C`, the Ki was 2.17 nM. `C=CCN1C[C@H](C)N([C@@H](c2cccc(O)c2)c2cccc(C(=O)N(C)c3ccc(F)cc3)c2)C[C@H]1C` was tested, and the Ki was 1.4 nM. With `C=CCN1C[C@H](C)N(C(c2ccc(C(=O)N(CC)CC)cc2)c2cccc(O)c2)C[C@H]1C` (single isomer, unassigned) the Ki was 1.8 nM. Work on `C=CCN1C[C@H](C)N([C@@H](c2cccc(O)c2)c2cccc(C(=O)N(C)c3cccc(F)c3)c2)C[C@H]1C` (stereo in doubt; 24) yielded a Ki of 0.18 nM. `C=CCN1C[C@H](C)N([C@@H](c2cccc(O)c2)c2cccc(C(=O)N(C)c3cccc(F)c3)c2)C[C@H]1C` (stereo in doubt; 32) showed a Ki of 11.4 nM.
